Here are results for 13 compounds from paper PMC8829947 (ACS Omega, 2022).

The Kd is a measure of binding affinity in units of concentration. One may read the IC50 as the concentration needed to halve the response being measured. For orientation: MIC means the lowest concentration that inhibits growth of the organism.

Series [1] is described as follows: Zn2+ affinity by competition with colorimetric PAR assay. Type of series: binding. As to conditions: for Kd: read-out: Kd,Zn2, PAR 100 μM, ZnSO4 10 μM, pH 7.5, 3 h at 25 °C. Put shortly:
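The test compound was titrated into Chelex-100-treated 20 mM HEPES, 100 mM NaCl, pH 7.5, containing PAR 100 μM and ZnSO4 10 μM, then incubated 3 h at 25 °C. Zn2+ displacement from PAR was read as the fall in absorbance at 492 nm. Kd was estimated from the known PAR stability constant at pH 7.4.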

Series [2] deals with NDM-1 (Klebsiella pneumoniae, UniProt C7C422). The series is described as follows: In vitro enzyme inhibition assay, purified recombinant NDM-1. Type of series: biochemical. Put shortly:
(§1)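 Purified recombinant enzyme at 4 nM was preincubated 5–10 min at RT with varying inhibitor concentrations. Buffer was 50 mM HEPES pH 7.5, 0.2% DMSO, 1% PEG 4000, with either 10 μM ZnSO4 or no zinc (Chelex-100-treated, 2 h, filtered). Reactions were started with nitrocefin (30 μM final, A490) or meropenem (50 μM final, A300) and followed 60 s. IC50 came from the linear portion of progress curves. Duplicates.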

Series [3] concerns the target VIM-2 (Escherichia coli, UniProt Q5U7L7). Description: In vitro enzyme inhibition assay, purified recombinant VIM-2. Type of series: biochemical. The essentials:
as §1

Series [4] concerns the target IMP-7. The series is described as follows: In vitro enzyme inhibition assay, purified recombinant IMP-7. The note with it: read-out: IC50 IMP-7 - Zn; Zn2+-depleted (Chelex-100-treated) buffer. Type of series: biochemical. The essentials: as §1
For series [5], the system named is E. coli expressing blaNDM-1. The series is described as follows: Meropenem rescue concentration, antimicrobial susceptibility test. As to conditions: rescue concentration at meropenem 2 μg/mL, MHB. The class given is cell-based, Escherichia coli. Put shortly: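 Checkerboard broth microdilution in Mueller–Hinton broth against E. coli carrying the plasmid-borne MBL gene. Meropenem used five 2-fold dilutions and the test compound six 2-fold dilutions, within 0.5–64 μg/mL; the test compound was dissolved in water or 50% methanol. Inoculum was adjusted to OD625 0.08–0.10, then diluted 200-fold. Incubation was 20 h static at 37 °C, read at OD600. RC is the compound concentration restoring susceptibility at meropenem 2 μg/mL. ≥2 replicates.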

Series [6] deals with K. pneumoniae ATCC 33495::pGDP2 (NDM-1). The series is described as follows: Meropenem rescue and MIC, antimicrobial susceptibility test. The class given is cell-based, Klebsiella pneumoniae. As to conditions: for RC in MHB, K. pneumoniae ATCC 33495::pGDP2 (NDM-1): rescue concentration at meropenem 2 μg/mL; for MIC: Klebsiella pneumoniae.
Series [7] has as its system A. baumannii ATCC 17978::pROTO2 (NDM-1). The series is described as above. Type of series: cell-based, Acinetobacter baumannii. The note with it: rescue concentration at meropenem 2 μg/mL.
Series [8] has as its system E. coli BW25113 (WT). Description: Cell penetration / intracellular accumulation assay. Type of series: cell-based, Escherichia coli. As to conditions: 50 μM, wild-type E. coli. Put shortly:
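E. coli BW25113 (wild type) cells were incubated with the test compound at 50 μM (reference chelator at 50 or 100 μM) for 10 min at 37 °C. Cells were spun through ice-cold silicone oil (12,000g, 2 min), resuspended in water and lysed by three freeze–thaw cycles. The debris pellet was extracted with MeOH. Pooled extracts were quantified by UPLC–Q-TOF targeted MS/MS against a calibration curve. Biological and technical triplicates.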

Series [9] deals with E. coli. Description: MIC of single agent, antimicrobial susceptibility test. Type of series: cell-based. As to conditions: Escherichia coli.
Where [10] appears, read: IC50 NDM-1 + Zn, Zn2+-supplemented (10 μM) buffer.
[11] abbreviates: IC50 NDM-1 - Zn, Zn2+-depleted (Chelex-100-treated) buffer.

≈ marks a conversion by molar mass, not a printed value. Read-outs that look alike come from different tables or passages of the source.

NDM-1, sequence (C7C422 29-270, looked up, species assumed): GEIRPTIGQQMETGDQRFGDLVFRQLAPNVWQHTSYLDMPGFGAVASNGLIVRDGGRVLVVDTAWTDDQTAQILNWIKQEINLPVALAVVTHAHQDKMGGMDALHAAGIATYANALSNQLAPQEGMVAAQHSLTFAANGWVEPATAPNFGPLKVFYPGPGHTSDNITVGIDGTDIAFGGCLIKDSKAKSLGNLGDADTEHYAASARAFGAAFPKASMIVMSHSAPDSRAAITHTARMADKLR

As to `N[C@@H](CN[C@@H](CN[C@@H](CC(=O)O)C(=O)O)C(=O)O)CSc1ccccc1` [Compound 4], the Kd in series [1] worked out at 0.0004 ± 7e-05 µM. Moreover, the concentration for half-maximal inhibition (IC50) is 12.5 ± 0.8 µM in series [2] (setting [10]), 150 ± 16 µM in series [2] (setting [11]), 246 ± 23 µM in [3] and 32 ± 3.1 µM in series [4]. The “RC in MHB, NDM-1” value in series [5] was 8 µg/mL. Also, the “RC in MHB, K. pneumoniae ATCC 33495::pGDP2 (NDM-1)” value in series [6] is given as 8 μg/mL. In [7], the “RC in MHB, A. baumannii ATCC 17978::pROTO2 (NDM-1)” value is 8 μg/mL. Moreover, the “intracellular accumulation increase relative to AMA” value in series [8] was determined as 1.5 fold.
For `N[C@@H](CN[C@@H](CNC(CS)C(=O)O)C(=O)O)C(=O)O` (stereo in doubt) [Compound 11, (S)-2-Amino-3-(((S)-1-carboxy-2-(((S)-1-carboxy-2-mercaptoethyl)amino)ethyl)amino)propanoic Acid], the equilibrium dissociation constant (Kd) in series [1] is 0.0002 ± 5e-05 µM. For the same compound, the IC50 in series [2] (setting [10]) came out at 15.6 ± 0.2 µM; in series [2] (setting [11]) it was 21.5 ± 0.8 µM; in series [3] it was 22 ± 1 µM; in series [4], 328 ± 15 µM. Further, the “RC in MHB, NDM-1” value in series [5] was 32 µg/mL.
In the case of `N[C@@H](CN[C@@H](CN[C@@H](CC(=O)O)C(=O)O)C(=O)O)CSc1ccc(O)cc1` [Compound 6, ((S)-2-(((S)-2-Amino-3-((4-hydroxyphenyl)thio)propyl)amino)-2-carboxyethyl)-L-aspartic Acid], the Kd in series [1] stood at 0.0078 ± 0.0034 µM. The IC50 is 54 ± 4.1 µM in series [2] (setting [10]), over 500 µM in [2] (setting [11]), 183 ± 10 µM in series [3] and over 500 µM in series [4]. Further, in series [5], the “RC in MHB, NDM-1” value came to 8 µg/mL. In series [6], the “RC in MHB, K. pneumoniae ATCC 33495::pGDP2 (NDM-1)” value is recorded as 16 μg/mL. In addition, the “RC in MHB, A. baumannii ATCC 17978::pROTO2 (NDM-1)” value in series [7] amounted to 8 μg/mL. Besides, in series [8], the “intracellular accumulation increase relative to AMA” value was found to be 4.5 fold.
Regarding `N[C@@H](CN[C@@H](CN[C@@H](Cc1c[nH]cn1)C(=O)O)C(=O)O)C(=O)O` [Compound 10, (S)-2-Amino-3-(((S)-1-carboxy-2-(((S)-1-carboxy-2-(1H-imidazol-4-yl)ethyl)amino)ethyl)amino)propanoic Acid], the “Zn2+ affinity (in words)” value in [1] (outside the detection range of the assay, estimated) is recorded as “subpicomolar or lower”. Also, the concentration for half-maximal inhibition (IC50) in series [2] (setting [10]) was 21.7 ± 3.9 µM; in [2] (setting [11]), 173 ± 3.9 µM; in series [3], 136 ± 5 µM; in series [4], over 500 µM. For the same compound, the “RC in MHB, NDM-1” value in series [5] is 8 µg/mL. Besides, the “RC in MHB, K. pneumoniae ATCC 33495::pGDP2 (NDM-1)” value in series [6] is 8 μg/mL. In addition, in series [7], the “RC in MHB, A. baumannii ATCC 17978::pROTO2 (NDM-1)” value is on record as 4–8 μg/mL.
In the case of `N[C@@H](CN[C@@H](CN[C@@H](Cc1ccc(O)cc1)C(=O)O)C(=O)O)C(=O)O` [Compound 20, (S)-2-Amino-3-(((S)-1-carboxy-2-(((S)-1-carboxy-2-(4-hydroxyphenyl)ethyl)amino)ethyl)amino)propanoic Acid], in series [1], the dissociation constant (Kd) is 0.00064 ± 0.00017 µM. The IC50 in series [2] (setting [10]) came out at 38 ± 1.8 µM; in series [2] (setting [11]), 172 ± 1.5 µM. The “RC in MHB, NDM-1” value in [5] was 16 µg/mL. The “RC in MHB, K. pneumoniae ATCC 33495::pGDP2 (NDM-1)” value in series [6] is recorded as 64 μg/mL. The “RC in MHB, A. baumannii ATCC 17978::pROTO2 (NDM-1)” value in series [7] amounted to 32 μg/mL.
In the case of `NC(=O)C[C@H](NC[C@H](NC[C@H](N)C(=O)O)C(=O)O)C(=O)O` [Compound 16, ((S)-2-(((S)-2-Amino-2-carboxyethyl)amino)-2-carboxyethyl)-L-asparagine], the dissociation constant (Kd) in series [1] was 0.001 ± 0.0001 µM. Besides, the values for the half-maximal inhibitory concentration (IC50) in series [2] (setting [10]) and in series [2] (setting [11]) were 18.3 ± 0.7 µM and over 1000 µM, respectively. Moreover, in series [5], the “RC in MHB, NDM-1” value came out at 16 µg/mL. Besides, the “RC in MHB, K. pneumoniae ATCC 33495::pGDP2 (NDM-1)” value in series [6] is 32 μg/mL. Besides, in series [7], the “RC in MHB, A. baumannii ATCC 17978::pROTO2 (NDM-1)” value is 16 μg/mL.
In the case of `CCCSC[C@@H](N)CN[C@@H](CN[C@@H](CC(=O)O)C(=O)O)C(=O)O` [Compound 7, ((S)-2-(((S)-2-Amino-3-(propylthio)propyl)amino)-2-carboxyethyl)-L-aspartic Acid], in [1], the Kd was 0.109 ± 0.04 µM. Further, the 50% inhibitory concentration (IC50) is 29.2 ± 1 µM in [2] (setting [10]) and over 500 µM in [2] (setting [11]). Moreover, in series [5], the “RC in MHB, NDM-1” value was over 64 µg/mL.
For `N[C@@H](CN[C@@H](CN[C@H](C(=O)O)c1ccc(O)cc1)C(=O)O)C(=O)O` [Compound 22, (S)-2-Amino-3-(((S)-1-carboxy-2-(((S)-carboxy(4-hydroxyphenyl)methyl)amino)ethyl)amino)propanoic Acid], in that order: 0.0095 ± 0.0065 µM, 283 ± 27.4 µM, 23 ± 3.6 µM and over 64 µg/mL.
Take `CC(C)(S)C(NC[C@H](NC[C@H](N)C(=O)O)C(=O)O)C(=O)O` (stereo in doubt) [Compound 14, (R)-2-(((S)-2-(((S)-2-Amino-2-carboxyethyl)amino)-2-carboxyethyl)amino)-3-mercapto-3-methylbutanoic Acid]: the Kd in series [1] stood at 0.0026 ± 0.0004 µM. Besides, the half-inhibitory concentration (IC50) in [2] (setting [10]) was 112 ± 4.8 µM; in [2] (setting [11]) it was 185 ± 7.8 µM; in series [3], 246 ± 17 µM; in [4], over 500 µM. Besides, the “RC in MHB, NDM-1” value in series [5] was 32 µg/mL.
For `N[C@@H](CN[C@@H](CN[C@@H](Cc1ccc(OP(=O)(O)O)cc1)C(=O)O)C(=O)O)C(=O)O` (mixture of isomers) [Compound 21, (S)-2-Amino-3-(((S)-1-carboxy-2-(((S)-1-carboxy-2-(4-(phosphonooxy)phenyl)ethyl)amino)ethyl)amino)propanoic Acid], in series [1], the Kd worked out at 0.0108 ± 0.0081 µM. Also, the IC50 in series [2] (setting [10]) was found to be 54 ± 5.6 µM; in series [2] (setting [11]) it was 25.1 ± 8.3 µM. The “RC in MHB, NDM-1” value in [5] amounted to 64 µg/mL.
Take `CC(C)(S)C(NC[C@H](NC[C@H](N)C(=O)O)C(=O)O)C(=O)O` (stereo in doubt) [Compound 15, (S)-2-(((S)-2-(((S)-2-Amino-2-carboxyethyl)amino)-2-carboxyethyl)amino)-3-mercapto-3-methylbutanoic Acid]: the Kd in series [1] turned out to be 0.0023 ± 0.0004 µM. Further, the concentration for half-maximal inhibition (IC50) in series [2] (setting [10]) was 56.1 ± 2.5 µM; in [2] (setting [11]), 98.6 ± 4 µM; in series [3], 361 ± 29 µM; in [4], over 500 µM. Also, in series [5], the “RC in MHB, NDM-1” value turned out to be 32 µg/mL. In addition, the minimal inhibitory concentration (MIC) in series [6] (ATCC33495, read-out: MIC of compound (Table 3 footnote c)) was 16 to 32 mg/L; in series [9] (read-out: MIC (antimicrobial activity)) it was 64 mg/L.
Turning to `NC(Cc1ccc(O)cc1)C(=O)N[C@@H](CN[C@@H](CN[C@@H](CC(=O)O)C(=O)O)C(=O)O)C(=O)O` (stereo in doubt) [Compound 2, ((S)-2-(((S)-2-((R)-2-Amino-3-(4-hydroxyphenyl)propanamido)-2-carboxyethyl)amino)-2-carboxyethyl)-L-aspartic Acid], the equilibrium dissociation constant (Kd) in series [1] was 0.0014 ± 0.00056 µM. The IC50 in series [2] (setting [10]) was over 100 µM; in series [2] (setting [11]) it was over 500 µM. In addition, the “RC in MHB, NDM-1” value in series [5] is over 64 µg/mL.
`C[C@@H](O)[C@H]1C(=O)N2C(C(=O)O)=C(S[C@@H]3CN[C@H](C(=O)N(C)C)C3)[C@H](C)[C@H]12` [meropenem, reference compound]: the minimal inhibitory concentration (MIC) in [6] (ATCC33495, read-out: Meropenem MIC (Table 3 footnote b)) was 16 to 32 mg/L (≈ 41.7 to 83.4 µM); in series [9] (read-out: MIC of meropenem against resistant E. coli), 64 mg/L. The same compound registered an intracellular accumulation in series [8] (10 min 37 °C) of 43.9 nmol/10^12 CFU.
